# Experimental data reported in ChEMBL document CHEMBL3580657, “Design and Evaluation of 3-(Benzylthio)benzamide Derivatives as Potent and Selective SIRT2 Inhibitors” (ACS Med Chem Lett, 2015).
# Activity calls are given as the source filed them. No cut-off for these calls is given here.
# Molecular target: T1, NAD-dependent protein deacetylase sirtuin-2 (Rattus norvegicus) (UniProt Q5RJQ4)
# T1 sequence (whole entry): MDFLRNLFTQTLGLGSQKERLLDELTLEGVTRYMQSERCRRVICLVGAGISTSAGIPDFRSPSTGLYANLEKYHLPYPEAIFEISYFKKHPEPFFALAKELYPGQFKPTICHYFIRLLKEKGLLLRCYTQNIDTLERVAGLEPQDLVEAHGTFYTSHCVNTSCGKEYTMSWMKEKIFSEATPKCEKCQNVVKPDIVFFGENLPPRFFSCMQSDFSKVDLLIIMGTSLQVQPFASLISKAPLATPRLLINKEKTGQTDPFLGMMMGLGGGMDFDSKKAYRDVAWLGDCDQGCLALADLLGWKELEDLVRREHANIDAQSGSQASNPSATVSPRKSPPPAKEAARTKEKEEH
# Experiment: Inhibition of SIRT2 in rat ST14A cells assessed as increase in alpha-tubulin K40 acetylation at 0.5 to 50 uM incubated for 6 hrs by SDS-PAGE and Western blotting method
# Assay type: cell-based
# Conditions: not given
# Method in brief: (§1)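 Cells were treated with compound for 6 h across 0.5–50 μM. Extracts were resolved by SDS-PAGE and immunoblotted with an antibody to acetyl-K40 α-tubulin, with GAPDH as loading control. In ST14A, signal was normalized to GAPDH and quantified from blots.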
row,inhibition,SMILES
1,Dose-dependent effect,C[S+]([O-])c1ccc(NC(=O)c2cccc(SCc3ccc(Cl)cc3)c2)cc1 (stereo not drawn)

# Molecular target: T1, NAD-dependent protein deacetylase sirtuin-2 (Rattus norvegicus)
# Experiment: Inhibition of SIRT2 in rat ST14A cells assessed as increase in alpha-tubulin K40 acetylation at 25 uM incubated for 6 hrs by SDS-PAGE and Western blotting method
# Assay type: cell-based
# Conditions: not given
# Method in brief: as §1
row,inhibition,SMILES
1,Active,CSc1ccc(CSc2cccc(C(=O)Nc3ccc(C#N)cc3)c2)cc1

# Tested on: not listed separately
# Experiment: Toxicity in rat PC12 cells expressing inducible HD103Q-EGFP fusion fragment of huntingtin mutant assessed as effect on cell density at 5 uM by phase contrast microscopy
# Assay type: cell-based
# Conditions: pc-12, 5 µM
row,SMILES,Activity
1,CSc1ccc(CSc2cccc(C(=O)Nc3ccc(C#N)cc3)c2)cc1,Non-toxic

# Molecular target: T2, NAD-dependent protein deacetylase sirtuin-2 (Homo sapiens, UniProt Q8IXJ6)
# T2 sequence (Q8IXJ6 whole entry): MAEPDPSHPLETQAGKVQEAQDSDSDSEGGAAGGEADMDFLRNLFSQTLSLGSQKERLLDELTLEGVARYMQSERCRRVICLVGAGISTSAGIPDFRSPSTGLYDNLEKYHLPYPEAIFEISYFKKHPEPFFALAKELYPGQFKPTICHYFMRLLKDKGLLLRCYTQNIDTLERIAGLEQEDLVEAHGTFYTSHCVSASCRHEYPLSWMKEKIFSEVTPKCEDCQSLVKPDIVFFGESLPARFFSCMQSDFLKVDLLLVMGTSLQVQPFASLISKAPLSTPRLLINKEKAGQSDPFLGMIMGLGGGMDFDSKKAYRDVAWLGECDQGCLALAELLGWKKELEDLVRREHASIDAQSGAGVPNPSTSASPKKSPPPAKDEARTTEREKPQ
# Experiment: Inhibition of SIRT2 (unknown origin) by Flour-de-Lys fluorescent biochemical assay
# Conditions: not given
row,IC50,SMILES
1,Not Active,N#Cc1ccc(NC(=O)c2cccc(S(=O)(=O)Nc3ccc(Cl)cn3)c2)cc1

# Same assay, conditions: read-out: IC50
row,SMILES,IC50
1,N#Cc1ccc(NC(=O)c2cccc(SCc3ccc(Cl)cc3)c2)cc1,2.9 µM
2,C[S+]([O-])c1ccc(NC(=O)c2cccc(SCc3ccc(Cl)cc3)c2)cc1 (stereo not drawn),8.4 µM
3,N#Cc1ccc(NC(=O)c2cccc([S+]([O-])Cc3ccc(Cl)cc3)c2)cc1 (stereo not drawn),7.1 µM
4,CSc1ccc(CSc2cccc(C(=O)Nc3ccc(C#N)cc3)c2)cc1,2.4 µM

# Results, then the compound that gave them:
row,IC50,SMILES
1,4.7 µM,N#Cc1ccc(NC(=O)c2cccc(S(=O)(=O)Cc3ccc(Cl)cc3)c2)cc1
2,6.7 µM,COc1ccc(CS(=O)(=O)c2cccc(C(=O)Nc3ccc(C#N)cc3)c2)cc1

# Molecular target: T3, NAD-dependent protein deacetylase sirtuin-3, mitochondrial (Homo sapiens) (UniProt Q9NTG7)
# T3 sequence (whole entry): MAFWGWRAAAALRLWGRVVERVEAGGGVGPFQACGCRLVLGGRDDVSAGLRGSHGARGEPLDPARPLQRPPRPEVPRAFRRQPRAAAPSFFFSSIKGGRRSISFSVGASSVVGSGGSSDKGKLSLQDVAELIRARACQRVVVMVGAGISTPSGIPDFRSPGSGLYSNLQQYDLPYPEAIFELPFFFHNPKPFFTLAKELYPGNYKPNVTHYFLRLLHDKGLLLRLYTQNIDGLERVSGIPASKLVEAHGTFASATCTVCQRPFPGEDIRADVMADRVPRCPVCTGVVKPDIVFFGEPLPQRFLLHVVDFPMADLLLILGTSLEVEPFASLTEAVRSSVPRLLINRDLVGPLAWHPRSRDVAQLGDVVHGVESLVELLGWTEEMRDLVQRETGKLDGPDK
# Experiment: Inhibition of SIRT3 (unknown origin) at 10 uM by Flour-de-Lys fluorescent biochemical assay
# Conditions: not given
# Method in brief: (§2)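 Biochemical sirtuin deacetylation assays (SIRT1, SIRT2, SIRT3) run as in earlier work. Single 10 μM dose in triplicate. Primary screen was SIRT2, with SIRT1 and SIRT3 as counter-screens. A reference compound was included with each assay.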
row,SMILES,inhibition
1,N#Cc1ccc(NC(=O)c2cccc(SCc3ccc(Cl)cc3)c2)cc1,0%
2,C[S+]([O-])c1ccc(NC(=O)c2cccc(SCc3ccc(Cl)cc3)c2)cc1 (stereo not drawn),8%
3,N#Cc1ccc(NC(=O)c2cccc([S+]([O-])Cc3ccc(Cl)cc3)c2)cc1 (stereo not drawn),11%
4,CSc1ccc(CSc2cccc(C(=O)Nc3ccc(C#N)cc3)c2)cc1,0%

# The remaining lines, values ahead:
row,inhibition,SMILES
1,0%,N#Cc1ccc(NC(=O)c2cccc(S(=O)(=O)Cc3ccc(Cl)cc3)c2)cc1
2,0%,COc1ccc(CS(=O)(=O)c2cccc(C(=O)Nc3ccc(C#N)cc3)c2)cc1

# Molecular target: T4, NAD-dependent protein deacetylase sirtuin-1 (Homo sapiens) (UniProt Q96EB6)
# T4 sequence (whole entry): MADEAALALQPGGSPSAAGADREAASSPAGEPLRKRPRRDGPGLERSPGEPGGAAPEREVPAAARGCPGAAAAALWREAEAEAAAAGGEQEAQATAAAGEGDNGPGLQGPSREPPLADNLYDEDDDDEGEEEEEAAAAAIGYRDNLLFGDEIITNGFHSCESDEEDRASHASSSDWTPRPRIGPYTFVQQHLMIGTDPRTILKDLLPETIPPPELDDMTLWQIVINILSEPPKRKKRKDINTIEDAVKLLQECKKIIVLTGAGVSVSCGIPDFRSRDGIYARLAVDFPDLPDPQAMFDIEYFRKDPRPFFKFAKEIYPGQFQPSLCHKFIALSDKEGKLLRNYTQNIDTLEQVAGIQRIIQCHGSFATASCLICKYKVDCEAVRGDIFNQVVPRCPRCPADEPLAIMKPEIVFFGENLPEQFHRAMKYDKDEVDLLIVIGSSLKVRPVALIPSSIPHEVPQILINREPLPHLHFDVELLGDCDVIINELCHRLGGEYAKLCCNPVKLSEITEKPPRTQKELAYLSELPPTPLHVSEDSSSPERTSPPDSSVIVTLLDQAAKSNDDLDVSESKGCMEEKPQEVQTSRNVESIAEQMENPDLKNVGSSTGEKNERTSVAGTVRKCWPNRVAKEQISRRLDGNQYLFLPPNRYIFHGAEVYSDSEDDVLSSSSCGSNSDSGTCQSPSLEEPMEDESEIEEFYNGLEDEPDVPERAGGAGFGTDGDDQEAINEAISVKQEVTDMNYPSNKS
# Experiment: Inhibition of SIRT1 (unknown origin) at 10 uM by Flour-de-Lys fluorescent biochemical assay
# Conditions: not given
# Method in brief: as §2
row,SMILES,inhibition
1,N#Cc1ccc(NC(=O)c2cccc(SCc3ccc(Cl)cc3)c2)cc1,8%
2,C[S+]([O-])c1ccc(NC(=O)c2cccc(SCc3ccc(Cl)cc3)c2)cc1 (stereo not drawn),10%
3,N#Cc1ccc(NC(=O)c2cccc([S+]([O-])Cc3ccc(Cl)cc3)c2)cc1 (stereo not drawn),12%
4,CSc1ccc(CSc2cccc(C(=O)Nc3ccc(C#N)cc3)c2)cc1,3%

# Continued, values first:
row,inhibition,SMILES
1,0%,N#Cc1ccc(NC(=O)c2cccc(S(=O)(=O)Cc3ccc(Cl)cc3)c2)cc1
2,3%,COc1ccc(CS(=O)(=O)c2cccc(C(=O)Nc3ccc(C#N)cc3)c2)cc1

# Molecular target: T1, NAD-dependent protein deacetylase sirtuin-2 (Rattus norvegicus)
# Experiment: Inhibition of SIRT2 in rat PC12 cells expressing inducible HD103Q-EGFP fusion fragment of huntingtin mutant assessed as reduction in number and size of fluorescent polyQ inclusions at 5 uM treated simultaneously with 2.5 uM ecdysone-inducible gene inducer muristerone A for 24 hrs by fluorescence microscopy
# Assay type: cell-based
# Conditions: PC-12
# Method in brief: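 PC12 cells carrying inducible HD103Q-EGFP huntingtin fragment were induced with 2.5 μM muristerone A for 24 h, simultaneous with compound at 25, 10 or 5 μM. PolyQ aggregation was scored by epifluorescence microscopy as number and size of fluorescent inclusions.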
row,inhibition,SMILES
1,Active,CSc1ccc(CSc2cccc(C(=O)Nc3ccc(C#N)cc3)c2)cc1

# Molecular target: T5, NAD-dependent protein deacetylase sirtuin-2 (Homo sapiens) (UniProt Q8IXJ6)
# T5 sequence (whole entry): T2 sequence (Q8IXJ6 whole entry)
# Experiment: Inhibition of SIRT2 (unknown origin) at 10 uM by Flour-de-Lys fluorescent biochemical assay
# Conditions: not given
# Method in brief: as §2
row,SMILES,inhibition
1,N#Cc1ccc(NC(=O)c2cccc(SCc3ccc(Cl)cc3)c2)cc1,81%
2,COc1ccc(C[S+]([O-])c2cccc(C(=O)Nc3ccc(C#N)cc3)c2)cc1 (stereo not drawn),21%
3,C[S+]([O-])c1ccc(NC(=O)c2cccc(SCc3ccc(Cl)cc3)c2)cc1 (stereo not drawn),60%
4,C[S+]([O-])c1ccc(NC(=O)c2cccc([S+]([O-])Cc3ccc(Cl)cc3)c2)cc1 (stereo not drawn),24%
5,N#Cc1ccc(NC(=O)c2cccc([S+]([O-])Cc3ccc(Cl)cc3)c2)cc1 (stereo not drawn),47%
6,CSc1ccc(CSc2cccc(C(=O)Nc3ccc(C#N)cc3)c2)cc1,83%

# Results, then the compound that gave them:
row,inhibition,SMILES
1,18%,CS(=O)(=O)c1ccc(NC(=O)c2cccc([S+]([O-])Cc3ccc(Cl)cc3)c2)cc1 (stereo not drawn)
2,40%,N#Cc1ccc(NC(=O)c2cccc(S(=O)(=O)Cc3ccc(Cl)cc3)c2)cc1
3,0%,O=C(Nc1ccc(Cl)cc1)c1cccc(S(=O)(=O)Cc2ccc(Cl)cc2)c1
4,17%,CS(=O)(=O)c1ccc(NC(=O)c2cccc(S(=O)(=O)Cc3ccc(Cl)cc3)c2)cc1
5,50%,COc1ccc(CS(=O)(=O)c2cccc(C(=O)Nc3ccc(C#N)cc3)c2)cc1
6,2%,O=C(Nc1ccc(Cl)cn1)c1cccc(S(=O)(=O)Cc2ccc(Cl)cc2)c1
7,0%,O=C(Nc1ccc(Cl)nn1)c1cccc(S(=O)(=O)Cc2ccc(Cl)cc2)c1
8,23%,CC(=O)c1ccc(NC(=O)c2cccc(S(=O)(=O)Cc3ccc(Cl)cc3)c2)cc1
9,0%,O=C(Nc1ccc(Br)cc1)c1cccc(S(=O)(=O)Cc2ccc(Cl)cc2)c1
